Holding throughout (conditions): stereoisomer not certain
In one assay the target is T1, OR6S1 (Homo sapiens) (UniProt Q8NH40).
T1 sequence (whole entry): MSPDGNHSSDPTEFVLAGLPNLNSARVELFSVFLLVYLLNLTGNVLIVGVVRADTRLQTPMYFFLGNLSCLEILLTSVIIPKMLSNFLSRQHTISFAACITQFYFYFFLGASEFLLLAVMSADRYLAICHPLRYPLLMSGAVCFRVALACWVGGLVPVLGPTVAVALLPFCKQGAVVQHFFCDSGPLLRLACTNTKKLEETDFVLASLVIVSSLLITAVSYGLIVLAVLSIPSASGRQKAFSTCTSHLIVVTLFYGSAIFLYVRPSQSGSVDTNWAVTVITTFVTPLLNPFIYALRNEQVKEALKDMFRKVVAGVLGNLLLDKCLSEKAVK
A digest of the protocol:
(§1)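 Assay methods differ from source to source, frequently being transient luciferase assays in mammalian cell lines. For each receptor–molecule pair, the label responsive (active) applies when the original authors judged the measured signal statistically different from baseline, and non-responsive (inactive) applies otherwise.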

The test system of a further assay is T2, OR6S1 T42I V156I.
T2 sequence (whole entry): T1 sequence (whole entry) with T42I, V156I
A digest of the protocol: as §1

For a further assay, the target named is T3, OR6T1 (Homo sapiens) (UniProt Q8NGN1).
T3 sequence (whole entry): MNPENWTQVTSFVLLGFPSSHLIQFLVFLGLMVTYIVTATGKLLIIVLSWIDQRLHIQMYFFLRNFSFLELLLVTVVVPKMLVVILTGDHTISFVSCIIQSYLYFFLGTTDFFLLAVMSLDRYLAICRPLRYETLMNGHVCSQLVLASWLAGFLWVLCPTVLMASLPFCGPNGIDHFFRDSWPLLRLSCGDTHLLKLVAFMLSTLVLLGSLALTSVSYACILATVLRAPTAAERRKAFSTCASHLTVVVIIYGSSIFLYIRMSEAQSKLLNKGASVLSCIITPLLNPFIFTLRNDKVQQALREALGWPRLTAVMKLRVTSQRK
A digest of the protocol:
as §1

A further assay has as its system T4, OR6T1 N2D.
T4 sequence (whole entry): T3 sequence (whole entry) with N2D
A digest of the protocol: as §1

The next assay concerns the target T5, OR6V1 (Homo sapiens) (UniProt Q8N148).
T5 sequence (whole entry): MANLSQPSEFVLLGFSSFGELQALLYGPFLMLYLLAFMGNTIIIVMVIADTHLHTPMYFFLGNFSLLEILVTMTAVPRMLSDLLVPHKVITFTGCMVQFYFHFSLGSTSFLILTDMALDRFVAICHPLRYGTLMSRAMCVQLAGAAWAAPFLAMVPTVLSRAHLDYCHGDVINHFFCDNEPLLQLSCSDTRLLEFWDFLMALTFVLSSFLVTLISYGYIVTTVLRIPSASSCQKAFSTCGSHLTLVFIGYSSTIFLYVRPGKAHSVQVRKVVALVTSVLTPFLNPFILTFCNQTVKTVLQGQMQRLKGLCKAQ
Put shortly:
as §1

A further assay addresses T6, OR6X1 (Homo sapiens) (UniProt Q8NH79).
T6 sequence (whole entry): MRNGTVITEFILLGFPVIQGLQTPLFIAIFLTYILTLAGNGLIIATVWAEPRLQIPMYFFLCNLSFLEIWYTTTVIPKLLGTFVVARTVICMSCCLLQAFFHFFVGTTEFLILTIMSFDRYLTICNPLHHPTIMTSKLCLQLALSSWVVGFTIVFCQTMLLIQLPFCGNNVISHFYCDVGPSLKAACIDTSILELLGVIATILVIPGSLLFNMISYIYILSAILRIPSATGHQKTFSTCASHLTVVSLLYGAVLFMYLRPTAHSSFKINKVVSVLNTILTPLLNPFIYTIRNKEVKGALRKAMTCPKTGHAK
A digest of the protocol:
as §1

The next assay concerns the target T7, OR6Y1 (Homo sapiens) (UniProt Q8NGX8).
T7 sequence (whole entry): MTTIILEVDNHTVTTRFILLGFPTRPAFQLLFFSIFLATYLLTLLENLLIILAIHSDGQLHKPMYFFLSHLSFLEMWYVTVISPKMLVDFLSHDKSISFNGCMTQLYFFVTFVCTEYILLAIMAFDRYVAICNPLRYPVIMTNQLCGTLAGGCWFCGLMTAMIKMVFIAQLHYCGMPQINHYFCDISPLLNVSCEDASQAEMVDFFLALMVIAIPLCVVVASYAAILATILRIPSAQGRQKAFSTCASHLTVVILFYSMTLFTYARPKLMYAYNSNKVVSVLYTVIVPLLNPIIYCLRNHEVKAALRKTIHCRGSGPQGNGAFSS
Put shortly:
as §1

In a further assay the target is T8, OR7A10 (Homo sapiens) (UniProt O76100).
T8 sequence (whole entry): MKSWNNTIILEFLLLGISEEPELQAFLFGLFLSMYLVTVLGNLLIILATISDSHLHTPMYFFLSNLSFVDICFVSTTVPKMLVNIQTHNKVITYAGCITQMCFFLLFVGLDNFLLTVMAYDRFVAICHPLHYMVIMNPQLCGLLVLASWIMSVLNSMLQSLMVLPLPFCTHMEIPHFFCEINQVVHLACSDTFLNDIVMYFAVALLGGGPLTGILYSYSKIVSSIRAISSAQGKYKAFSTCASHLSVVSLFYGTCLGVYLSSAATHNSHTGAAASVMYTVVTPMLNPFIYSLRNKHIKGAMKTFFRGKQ
A digest of the protocol:
as §1

For another assay, the target named is T9, OR7A17 (Homo sapiens) (UniProt O14581).
T9 sequence (whole entry): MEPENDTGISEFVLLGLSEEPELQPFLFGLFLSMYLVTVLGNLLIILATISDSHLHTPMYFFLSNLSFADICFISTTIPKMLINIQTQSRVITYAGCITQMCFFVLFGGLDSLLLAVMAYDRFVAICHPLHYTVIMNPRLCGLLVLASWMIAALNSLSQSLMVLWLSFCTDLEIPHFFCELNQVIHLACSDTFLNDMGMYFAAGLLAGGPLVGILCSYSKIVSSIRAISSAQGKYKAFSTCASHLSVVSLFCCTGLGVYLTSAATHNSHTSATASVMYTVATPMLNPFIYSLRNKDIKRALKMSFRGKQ
Put shortly:
as §1

The next assay has as its target T10, OR7A5 (Homo sapiens) (UniProt Q15622).
T10 sequence (whole entry): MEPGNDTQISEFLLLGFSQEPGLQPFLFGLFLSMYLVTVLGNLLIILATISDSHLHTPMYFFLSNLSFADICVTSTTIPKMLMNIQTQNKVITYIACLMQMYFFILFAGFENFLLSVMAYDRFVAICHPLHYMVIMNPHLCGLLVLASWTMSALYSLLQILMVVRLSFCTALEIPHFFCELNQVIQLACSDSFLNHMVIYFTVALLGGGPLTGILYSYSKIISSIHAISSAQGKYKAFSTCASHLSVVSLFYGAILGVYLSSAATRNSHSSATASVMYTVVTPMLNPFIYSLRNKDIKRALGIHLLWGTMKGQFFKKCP
A digest of the protocol:
as §1

Numbering of substitutions follows the chain as printed.

As for `CCC1OC(=O)C(O)=C1C` (stereo unspecified), the “odorant receptor agonist call” value in the assay with OR6S1 (Homo sapiens), in the assay with OR6S1 T42I V156I, in the assay with OR6T1 (Homo sapiens), in the assay with OR6T1 N2D, in the assay with OR6V1 (Homo sapiens) and in the assay with OR6X1 (Homo sapiens) was “inactive” in each case. In addition, the “odorant receptor agonist call” value with OR6Y1 (Homo sapiens), with OR7A10 (Homo sapiens), in the assay with OR7A17 (Homo sapiens) and with OR7A5 (Homo sapiens) was “inactive” throughout.
With `CC1=NC(C)C(C)S1` (stereo unspecified), the “odorant receptor agonist call” value with OR6S1 (Homo sapiens), in the assay with OR6S1 T42I V156I, with OR6T1 (Homo sapiens), in the assay on OR6T1 N2D, with OR6V1 (Homo sapiens) and in the assay with OR6X1 (Homo sapiens) was “inactive” in each case. Also, the “odorant receptor agonist call” value in the assay with OR6Y1 (Homo sapiens), in the assay with OR7A10 (Homo sapiens), with OR7A17 (Homo sapiens) and with OR7A5 (Homo sapiens) was “inactive” each time.
For `CC(CO)CS` (stereo unspecified), the “odorant receptor agonist call” value in the assay with OR6S1 (Homo sapiens), in the assay with OR6T1 (Homo sapiens), in the assay with OR6V1 (Homo sapiens), with OR6X1 (Homo sapiens), in the assay with OR6Y1 (Homo sapiens) and with OR7A10 (Homo sapiens) was “inactive” in each case. Moreover, the “odorant receptor agonist call” value in the assay with OR7A17 (Homo sapiens) and with OR7A5 (Homo sapiens) was “inactive” in each case.
As to `CCC(S)C(C)CO` (stereo unspecified), the “odorant receptor agonist call” value in the assay with OR6S1 (Homo sapiens), with OR6T1 (Homo sapiens), with OR6V1 (Homo sapiens), with OR6X1 (Homo sapiens), with OR6Y1 (Homo sapiens) and in the assay with OR7A10 (Homo sapiens) was “inactive” each time. Further, the “odorant receptor agonist call” value with OR7A17 (Homo sapiens) and with OR7A5 (Homo sapiens) was “inactive” in each case.
Regarding `CCCCCC(S)C(C)CO` (stereo unspecified), the “odorant receptor agonist call” value in the assay with OR6S1 (Homo sapiens), with OR6T1 (Homo sapiens), in the assay with OR6V1 (Homo sapiens), in the assay with OR6X1 (Homo sapiens), with OR6Y1 (Homo sapiens) and with OR7A10 (Homo sapiens) was “inactive” in each case. The “odorant receptor agonist call” value with OR7A17 (Homo sapiens) and in the assay with OR7A5 (Homo sapiens) was “inactive” throughout.
`CC1=C(O)C(=O)C(C)O1` (stereo unspecified): the “odorant receptor agonist call” value with OR6S1 (Homo sapiens), in the assay on OR6S1 T42I V156I, with OR6T1 (Homo sapiens), with OR6T1 N2D, with OR6V1 (Homo sapiens) and with OR6X1 (Homo sapiens) was “inactive” in each case. Moreover, the “odorant receptor agonist call” value with OR6Y1 (Homo sapiens), with OR7A10 (Homo sapiens), with OR7A17 (Homo sapiens) and with OR7A5 (Homo sapiens) was “inactive” each time.
In the case of `CC1CCCCCCCCCCCCC(=O)C1` (stereo unspecified), the “odorant receptor agonist call” value with OR6S1 (Homo sapiens), with OR6T1 (Homo sapiens), with OR6V1 (Homo sapiens), in the assay with OR6X1 (Homo sapiens), with OR6Y1 (Homo sapiens) and with OR7A10 (Homo sapiens) was “inactive” each time. For the same molecule, the “odorant receptor agonist call” value with OR7A17 (Homo sapiens) and with OR7A5 (Homo sapiens) was “inactive” in each case.
As for `CC(=O)c1c(C)c([N+](=O)[O-])c(C(C)(C)C)c([N+](=O)[O-])c1C`, the “odorant receptor agonist call” value in the assay with OR6S1 (Homo sapiens), with OR6T1 (Homo sapiens), with OR6V1 (Homo sapiens), with OR6X1 (Homo sapiens), with OR6Y1 (Homo sapiens) and with OR7A10 (Homo sapiens) was “inactive” each time. Moreover, the “odorant receptor agonist call” value with OR7A17 (Homo sapiens) and in the assay with OR7A5 (Homo sapiens) was “inactive” each time.
On to `CC1=C(O)C(=O)OC1C` (stereo unspecified), for which the “odorant receptor agonist call” value in the assay with OR6S1 (Homo sapiens), in the assay on OR6S1 T42I V156I, with OR6T1 (Homo sapiens), in the assay on OR6T1 N2D, with OR6V1 (Homo sapiens) and with OR6X1 (Homo sapiens) was “inactive” in each case. In addition, the “odorant receptor agonist call” value with OR6Y1 (Homo sapiens), with OR7A10 (Homo sapiens), with OR7A17 (Homo sapiens) and with OR7A5 (Homo sapiens) was “inactive” each time.
For `CCCCC(S)C(C)CO` (stereo unspecified), the “odorant receptor agonist call” value in the assay with OR6S1 (Homo sapiens), with OR6T1 (Homo sapiens), with OR6V1 (Homo sapiens), with OR6X1 (Homo sapiens), with OR6Y1 (Homo sapiens) and in the assay with OR7A10 (Homo sapiens) was “inactive” in each case. In the assay with OR7A17 (Homo sapiens), the “odorant receptor agonist call” value is “inactive”. Further, the “odorant receptor agonist call” value in the assay with OR7A5 (Homo sapiens) is “active”.
Take `CCCC(S)CCOC(C)=O` (stereo unspecified): the “odorant receptor agonist call” value with OR6S1 (Homo sapiens), with OR6S1 T42I V156I, with OR6T1 (Homo sapiens), in the assay on OR6T1 N2D, with OR6V1 (Homo sapiens) and in the assay with OR6X1 (Homo sapiens) was “inactive” in each case. In addition, the “odorant receptor agonist call” value in the assay with OR6Y1 (Homo sapiens), in the assay with OR7A10 (Homo sapiens), in the assay with OR7A17 (Homo sapiens) and in the assay with OR7A5 (Homo sapiens) was “inactive” each time.
For `CCCCCC(=O)C(C)C(C)=O` (stereo unspecified), the “odorant receptor agonist call” value with OR6S1 (Homo sapiens), with OR6T1 (Homo sapiens), in the assay with OR6V1 (Homo sapiens), with OR6X1 (Homo sapiens), with OR6Y1 (Homo sapiens) and with OR7A10 (Homo sapiens) was “inactive” each time. For the same molecule, the “odorant receptor agonist call” value in the assay with OR7A17 (Homo sapiens) and in the assay with OR7A5 (Homo sapiens) was “inactive” throughout.
As for `CCC1OC(C)=C(O)C1=O` (stereo unspecified), the “odorant receptor agonist call” value in the assay with OR6S1 (Homo sapiens), in the assay with OR6S1 T42I V156I, in the assay with OR6T1 (Homo sapiens), in the assay with OR6T1 N2D, with OR6V1 (Homo sapiens) and in the assay with OR6X1 (Homo sapiens) was “inactive” throughout. Moreover, the “odorant receptor agonist call” value with OR6Y1 (Homo sapiens), with OR7A10 (Homo sapiens), with OR7A17 (Homo sapiens) and with OR7A5 (Homo sapiens) was “inactive” each time.
In the case of `CCCCCCC=CCCC=O`, the “odorant receptor agonist call” value in the assay with OR6S1 (Homo sapiens), with OR6S1 T42I V156I, with OR6T1 (Homo sapiens), with OR6T1 N2D, in the assay with OR6V1 (Homo sapiens) and with OR6X1 (Homo sapiens) was “inactive” each time. The “odorant receptor agonist call” value in the assay with OR6Y1 (Homo sapiens), with OR7A10 (Homo sapiens), in the assay with OR7A17 (Homo sapiens) and with OR7A5 (Homo sapiens) was “inactive” each time.
In the case of `Cc1cnc(C)c(C)n1`, the “odorant receptor agonist call” value with OR6S1 (Homo sapiens), with OR6S1 T42I V156I, with OR6T1 (Homo sapiens), with OR6T1 N2D, in the assay with OR6V1 (Homo sapiens) and with OR6X1 (Homo sapiens) was “inactive” throughout. The “odorant receptor agonist call” value with OR6Y1 (Homo sapiens), in the assay with OR7A10 (Homo sapiens), with OR7A17 (Homo sapiens) and in the assay with OR7A5 (Homo sapiens) was “inactive” in each case.
